The text below walks through data of ChEMBL document CHEMBL3856274, “Sydnone Cycloaddition Route to Pyrazole-Based Analogs of Combretastatin A4” (J Med Chem, 2016).

SMILES strings stand for the structures. Calls of active or inactive are those of the source. The calls are words filed in the database; no cut-off is given here. Where only a bound is given, the exact number is not on record here.

One series relates to SW1222. Briefly: Induction of necrosis in human SW1222 cells xenografted in SCID mouse at 0.227 mmol/kg administered as single dose measured after 24 hrs by hematoxylin/eosin staining-based microscopic method. In kind it is functional, cell-based. Put shortly:
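SW1222 cells (5 × 10^6) injected s.c. into the rear dorsum of female SCID mice (8–12 weeks). Tumours treated at about 8 mm mean diameter with a single dose of 0.227 mmol/kg in […]/NaCl, 10 mL/kg. Tumours excised at 24 h. Necrosis scored on 5 µm H&E sections by Chalkley point counting.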
A general note: Xenograft models place foreign cells or tissue in a host animal.

Series [1] deals with HUVEC. Briefly: Activation of ROCK in HUVEC assessed as phosphorylation of myosin light chain at 50 to 500 nM after 15 mins by Western blot method. It is filed as cell-based. The following applies: Homo sapiens. Put shortly: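 HUVECs seeded on gelatin at 5 × 10^4 cells/well and grown 7 days without medium change. Drugs diluted in EBM from 20 mM DMSO stock and applied 15 min. Proteins extracted in LDS buffer. Western blot for dually phosphorylated MLC, with actin reprobe for loading. Band intensity given as fold-change over vehicle. Mean of 3-4 independent experiments ± SEM.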

The subject of series [2] is HUVEC. Briefly: Induction of HUVEC monolayer permeability assessed as increase in passage of FITC-dextran through cell monolayer at 50 nM preincubated for 30 mins followed by compound washout and addition of FITC-dextran for 30 mins by fluorescence assay. In kind it is functional, cell-based. The following applies: Homo sapiens. Put shortly: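 HUVECs seeded at 5 × 10^4 per fibronectin-coated 3 µm-pore insert and cultured 5 days to a confluent monolayer. Drug 50 nM for 30 min at 37 °C, then replaced with FITC-dextran (0.8 mg/mL) for 30 min. Lower-well fluorescence read at ex 488/em 525 and expressed as % of a cell-free insert. Mean of 3 independent experiments ± SEM.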

Series [3] relates to HUVEC. Briefly: Disruption of interphase microtubule in HUVEC assessed as change in cell morphology at 250 nM after 30 mins by DAPI staining-based immunofluorescence assay. The conditions noted are these: Homo sapiens. Put shortly: (§1)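 HUVECs (supplemented medium, 10% FCS final, used up to 5 passages) plated on fibronectin-coated chamber slides at 2.5 × 10^4 or 5 × 10^4 cells/well. Treated with drug (dilutions in EBM from 20 mM DMSO stock) or vehicle for 30 min. Then fixed in 3.7% formalin, permeabilized in 0.1% Triton X-100, and stained for β-tubulin (antibody), F-actin (phalloidin) and nuclei (DAPI).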

The subject of series [4] is HUVEC. Briefly: Disruption of interphase microtubule in HUVEC assessed as formation of actin stress fiber at 250 nM after 30 mins by phalloidin/DAPI staining-based immunofluorescence assay. It is filed as cell-based. The conditions noted are these: Homo sapiens. A digest of the protocol:
(§2)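 HUVECs seeded on fibronectin-coated chamber slides. Drug diluted in EBM from 20 mM DMSO stock. Exposure 250 nM for 30 min or 1 µM for 90 min. Fixed in 3.7% formalin and permeabilised in 0.1% Triton X-100. Stained for β-tubulin by antibody, F-actin by phalloidin and nuclei by DAPI, then imaged by immunofluorescence.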

The test system of series [5] is HUVEC. Briefly: Growth inhibition of HUVEC after 72 hrs by crystal violet staining-based assay. In kind it is functional. The conditions noted are these: Homo sapiens. A digest of the protocol:
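HUVECs at 5 × 10^3/well on gelatin-coated plates were allowed to adhere for 24 h, then given a drug concentration series in EBM (≥8 wells per concentration) for 72 h at 37 °C. Cells were fixed in 3.7% formalin and stained with 1% crystal violet, which was solubilized in 10% acetic acid and read at A590 with background correction. % growth inhibition from ≥3 independent experiments was plotted against log concentration to give GI50.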

For series [6], the system named is HUVEC. Briefly: Disruption of interphase microtubule in HUVEC assessed as change in cell shape at 250 nM after 30 mins by DAPI staining-based immunofluorescence assay. The following applies: Homo sapiens. Put shortly: as §1
The subject of series [7] is HUVEC. Kind of series: Disruption of interphase microtubule in HUVEC assessed as change in cell morphology at 1 uM after 90 mins by DAPI staining-based immunofluorescence assay. The following applies: Homo sapiens. Put shortly:
as §2

For series [8], the system named is HUVEC. Kind of series: Disruption of interphase microtubule in HUVEC assessed as formation of actin stress fiber at 1 uM after 90 mins by phalloidin/DAPI staining-based immunofluorescence assay. It is filed as cell-based. The following applies: Homo sapiens. A digest of the protocol:
as §2

Series [9] relates to HUVEC. Kind of series: Disruption of interphase microtubule in HUVEC assessed as change in cell shape and morphology at 250 nM preincubated for 30 mins followed by compound washout measured after 60 mins by DAPI staining-based immunofluorescence assay. The following applies: Homo sapiens. Put shortly: (§3)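 HUVECs on fibronectin-coated chamber slides were exposed to 250 nM drug or vehicle for 30 min at 37 °C. Cells were washed four times with serum-containing medium, incubated 30 min, washed again and incubated a further 30 min (60 min recovery). They were then fixed in 3.7% formalin, permeabilized with 0.1% Triton X-100, and stained for β-tubulin, F-actin (phalloidin) and DAPI.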

For series [10], the system named is HUVEC. Kind of series: Disruption of interphase microtubule in HUVEC assessed as formation of actin stress fiber at 250 nM preincubated for 30 mins followed by compound washout measured after 60 mins by DAPI staining-based immunofluorescence assay. In kind it is cell-based. The following applies: Homo sapiens. Put shortly: as §3
The nature of series [11]: Toxicity in SCID mouse. It is filed as organism-based. The conditions noted are these: in vivo.

As a reminder, the GI50 is the concentration at which growth is held to half of that of the control. Read a low GI50 as more potent growth inhibition. On to `COc1ccc(/C=C\c2cc(OC)c(OC)c(OC)c2)cc1OP(=O)(O)O` [FOSBRETABULIN DISODIUM], for which the result in the series on SW1222, in the series on HUVEC [1], with HUVEC [2], in the series with HUVEC [3] and in the series on HUVEC [4] was Active. The same compound came in with a GI50 in the series with HUVEC [5] of 8 nM.
In the series with HUVEC [5], `COc1ccc(-c2c(-c3cc(OC)c(OC)c(OC)c3)cnn2C)cc1O` returned a GI50 of 118 nM.
Still for that read-out and setting: the value for `COc1ccc(-n2nccc2-c2cc(OC)c(OC)c(OC)c2)cc1O` was above 750 nM.
On to `COc1ccc(-c2c(-c3cc(OC)c(OC)c(OC)c3)cnn2Cc2ccccc2)cc1O`, for which the GI50 with HUVEC [5] was above 750 nM.
On to `COc1ccc(-c2cnn(Cc3ccccc3)c2-c2cc(OC)c(OC)c(OC)c2)cc1O`, for which the GI50 in the series on HUVEC [5] was above 2500 nM.
On the same count and under the same terms, the value for `COc1ccc(-c2cn(C)nc2-c2cc(OC)c(OC)c(OC)c2)cc1O` was above 5000 nM; that for `COc1ccc(-c2nn(C)cc2-c2cc(OC)c(OC)c(OC)c2)cc1O` was 256 nM.
Compound `COc1ccc(-c2cn(Cc3ccccc3)nc2-c2cc(OC)c(OC)c(OC)c2)cc1O` yielded a GI50 in the series with HUVEC [5] above 5000 nM.
Consider `COc1ccc(-c2ccnn2-c2cc(OC)c(OC)c(OC)c2)cc1O`, for which the outcome in the series on HUVEC [6] and with HUVEC [3] was Active. For the same compound, growth with HUVEC [5] was halved (GI50) at 28 nM.
For the compound `COc1ccc(-c2cn[nH]c2-c2cc(OC)c(OC)c(OC)c2)cc1O`, the GI50 in the series on HUVEC [5] was above 5000 nM.
As to `COc1cc2c(c(OC)c1OC)-c1ccc(OC)c(=O)cc1[C@@H](NC(C)=O)CC2` [COLCHICINE], the outcome with HUVEC [7] and in the series with HUVEC [8] was Active. In the series on HUVEC [5], this compound gave a GI50 of 25 nM.
As for `COc1ccc(-c2cnn(C)c2-c2cc(OC)c(OC)c(OC)c2)cc1O`, halving of growth in the series on HUVEC [5] (GI50) required 68 nM.
Turning to `COc1ccc(-c2[nH]ncc2-c2cc(OC)c(OC)c(OC)c2)cc1O`, the result in the series with SW1222, in the series on HUVEC [9], in the series with HUVEC [6], in the series with HUVEC [10], with HUVEC [1] and in the series with HUVEC [2] was Active. The outcome with HUVEC [3] was Active. The compound also came in with an MTD in [11] above 162 mg/kg. This compound gave a GI50 with HUVEC [5] of 7 nM.
Regarding `COc1ccc(-c2nn(Cc3ccccc3)cc2-c2cc(OC)c(OC)c(OC)c2)cc1O`, the GI50 in the series with HUVEC [5] was above 2000 nM.
